Screening data (PubChem)
Only a sample is shown.
PGC1a Ac signal = raises PGC1a acetylation signal in U2OS cells; U2OS PGC1a acetylation AlphaScreen, overnight; activation, % at 15.6 µM; 350,000 tested, 0.21% active;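 active = every replicate reaching activation of at least 50%, whatever the mean replicate activation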;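 also: hits raise the AlphaScreen acetylation signal above neutral controls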
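System: flag-PGC1a/GCN5 U2OS cells / Input: 7000 cells/well / Compound: single test concentration per compound / Incubation: overnight compound treatment, 37 °C / Technique: AlphaScreen on lysates with anti-acetyl-lysine antibody, acceptor and donor beads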
The depositor's hits bear a star.

Results for O=C(Cc1cccc(NC(=O)C2CCCN(C(=O)c3ccccc3)C2)c1)Nc1cccc(C(=O)N2CCOCC2)c1 (configuration not stated) ?
PGC1a Ac signal: -41

What do the screens show for `COc1ccc(NC(=O)N(C)C[C@@H]2OCCCC[C@@H](C)Oc3ccc(NC(=O)Cc4ccccc4)cc3C(=O)N([C@H](C)CO)C[C@@H]2C)cc1`?
PGC1a Ac signal: -51

What do the screens show for `S=C1NC2=C(CCCC2=C2SCCS2)C(c2ccccc2)N1` (configuration not stated)?
PGC1a Ac signal: -41

How did CCCSCC(=O)Nc1ncc2c(n1)-c1ccccc1CC2 do in these assays?
PGC1a Ac signal: -45

How did CCC(C)(C)n1nnnc1CN(Cc1ccc(Cl)cc1)Cc1ccco1 do in these assays?
PGC1a Ac signal: 82*

What do the screens show for `O=C(NC(=S)N1CCN(Cc2ccccc2)CC1)c1cccnc1`?
PGC1a Ac signal: -46

Results for O=C(Cn1ncc(Cl)c(Cl)c1=O)NCC1CCCCC1 ?
PGC1a Ac signal: 151*

What do the screens show for `CSc1n[nH]c(NCc2ccccc2)n1`?
PGC1a Ac signal: -42

What do the screens show for `O=C(c1ccco1)N1CCN(c2ncnc3scc(-c4cccs4)c23)CC1`?
PGC1a Ac signal: -45

What do the screens show for `O=C(CC1SC(=NCc2ccccc2)NC1=O)Nc1ccccc1` (configuration not stated)?
PGC1a Ac signal: 99*

What do the screens show for `CC(=O)Nc1ccc2c(CSc3nncs3)cc(=O)oc2c1`?
PGC1a Ac signal: -47

How did C[C@@H]1CN([C@H](C)CO)C(=O)c2cc(NS(=O)(=O)c3ccc(F)cc3)ccc2O[C@H]1CN(C)Cc1ccc(C(F)(F)F)cc1 do in these assays?
PGC1a Ac signal: -56

Results for CCCCNC(=O)c1ccc(CS(=O)(=O)c2ccccc2OC)o1 ?
PGC1a Ac signal: -44

Results for CCN(CC)c1ccc(NC(=O)c2ccc(NC(=O)C3CCCO3)cc2)c(C)c1 (configuration not stated) ?
PGC1a Ac signal: 54*

What do the screens show for `COc1ccccc1C#Cc1ccc([C@H]2[C@H](C#N)N(C(=O)C3CCCC3)[C@H]2CO)cc1`?
PGC1a Ac signal: -65

Results for CC(=O)c1cccc(-c2ccnc3c2CC(C(=O)NCc2ccco2)O3)c1 (configuration not stated) ?
PGC1a Ac signal: 52*

How did O=C(CSc1nnc(-c2ccncc2)n1-c1ccc(Cl)cc1)NCc1cccs1 do in these assays?
PGC1a Ac signal: 81*

How did CC(=O)N(CCC(Cc1ccccc1)c1ccc2c(c1)OCO2)Cc1ccccc1F (configuration not stated) do in these assays?
PGC1a Ac signal: -40

What do the screens show for `CC(=O)c1c(COC(=O)c2ccccc2)nc2ccccc2[n+]1[O-]`?
PGC1a Ac signal: -55

What do the screens show for `Nc1nnc(CC(=O)N/N=C/c2ccccc2OCc2ccc(F)cc2)s1`?
PGC1a Ac signal: -61

How did CCC1(CC)Cc2ccccc2-c2nc(CN(C)C)[nH]c(=O)c21 do in these assays?
PGC1a Ac signal: 53*

What do the screens show for `Cc1ccccc1S(=O)(=O)N[C@@H]1CC[C@@H](CCn2cc(Cc3ccccc3)nn2)O[C@H]1CO`?
PGC1a Ac signal: -61

Results for COC(=O)c1ccccc1N(C)S(=O)(=O)c1cc2c(cc1C)OCC(=O)N2 ?
PGC1a Ac signal: -44

Results for O=C(CSc1nc2c(sc3ccccc32)c(=O)n1CCc1ccccc1)NCc1ccco1 ?
PGC1a Ac signal: -57

Results for O=C(NC(=S)Nc1ccccc1N1CCCC1)c1cccs1 ?
PGC1a Ac signal: -51

How did CC(C)(C)c1ccc(-n2nc(C#N)c(Cl)cc2=O)cc1 do in these assays?
PGC1a Ac signal: -82

Results for COc1ccc(-c2csc(N(CCCN(C)C)C(=O)c3cccs3)n2)cc1 ?
PGC1a Ac signal: -46

What do the screens show for `CNC(=O)COC(=O)c1cc(-c2ccco2)nc2ccccc12`?
PGC1a Ac signal: -46

What do the screens show for `CC1=NN(c2ccc(C)c(C)c2)C(=O)/C1=C\C=C\c1ccc([N+](=O)[O-])o1`?
PGC1a Ac signal: -59

Results for CC(C)CCCCCCCCCCCCC(=O)NCC(=O)NC1C(C)OC(Nc2ncnc3nc[nH]c23)C(O)C1O (configuration not stated) ?
PGC1a Ac signal: -71

How did C[C@@H]1CN([C@@H](C)CO)C(=O)c2cc(NC(=O)Nc3cccc4ccccc34)ccc2O[C@@H](C)CCCCO[C@H]1CN(C)C(=O)NC1CCCCC1 do in these assays?
PGC1a Ac signal: -42

Results for CCCN(CCC)CCNC(=O)c1cc2c(=O)n(CC)c3ccccc3c2s1 ?
PGC1a Ac signal: -43

Results for Cc1c(Cl)cccc1Nc1ncccc1C(=O)O ?
PGC1a Ac signal: -56

How did O=C(Cc1ccccc1)N1CC[C@@H]2[C@H]1c1cc(C#Cc3ccccc3)ccc1N[C@@H]2CO do in these assays?
PGC1a Ac signal: 64*

How did CCN1CCN(Cc2ccc(NC(=O)c3ccc(C)c(NC(=O)c4cncc(-c5cccs5)c4)c3)cc2C(F)(F)F)CC1 do in these assays?
PGC1a Ac signal: -69

How did Cc1ccc(C(=O)Cn2c(C(=O)OCCO)cc3ccccc32)cc1 do in these assays?
PGC1a Ac signal: 65*

What do the screens show for `C[C@@H](C(=O)Nc1nc2ccc(F)cc2s1)N1C(=O)C2CC=CCC2C1=O` (some centres not stated)?
PGC1a Ac signal: -47

What do the screens show for `O=C(Nc1ccccc1N1CCOCC1)C1(c2ccc(Cl)cc2)CCC1`?
PGC1a Ac signal: -41

How did O=C1C=CC2(C=C1)O[C@H](Cc1ccccc1)[C@@H](Cc1ccccc1)O2 do in these assays?
PGC1a Ac signal: -41

Results for COc1cccc(C2c3[nH]c4ccccc4c3CCN2Cc2cnc(C)s2)c1OC (configuration not stated) ?
PGC1a Ac signal: 70*

How did Cc1cccc(CC2CC(=O)N(C3CCCCC3)C2=O)c1 (configuration not stated) do in these assays?
PGC1a Ac signal: -46

What do the screens show for `COC(=O)c1ccc(Cl)c(NC(C)=O)c1`?
PGC1a Ac signal: -47

Results for COc1ccc(CCNC(=O)C(=O)NCC2CCCO2)cc1OC (configuration not stated) ?
PGC1a Ac signal: -44

What do the screens show for `CSc1cccc(N2CC(C(=O)NCCN3C(=O)S/C(=C\c4cccnc4)C3=O)CC2=O)c1` (configuration not stated)?
PGC1a Ac signal: -75

How did O=C(C[C@@H]1CC[C@@H](NS(=O)(=O)c2ccc(F)cc2)[C@H](CO)O1)N1CCN(c2ccccc2)CC1 do in these assays?
PGC1a Ac signal: -49

Results for Cc1cccc(-c2ccc3[nH]c4c(c3c2)CCN2C[C@@H]([C@H](C)O)[C@@H](N(C)C(=O)NC3CCCCC3)C[C@@H]42)c1 ?
PGC1a Ac signal: -40

What do the screens show for `CC(C)c1ccc(/C=C2\CC/C(=C\C=N\N(C)C)C2=O)cc1`?
PGC1a Ac signal: 57*

How did Cc1ccccc1NC1=C/C(=N\S(=O)(=O)c2cccs2)c2ccccc2C1=O do in these assays?
PGC1a Ac signal: -88

Results for COc1ccc(C(=O)Sc2nncc3ccccc23)cc1 ?
PGC1a Ac signal: -42

What do the screens show for `Nc1c(C(=O)Nc2ccccc2)sc2ncc([N+](=O)[O-])cc12`?
PGC1a Ac signal: 84*

Results for CCOc1ccc(CC(=O)Nc2ccc(NC(=O)c3ccco3)cc2)cc1OCC ?
PGC1a Ac signal: 133*

What do the screens show for `CCCN(CCC)S(=O)(=O)c1ccc(C(=O)Nc2nnc(CSC)o2)cc1`?
PGC1a Ac signal: -45

How did CCCOc1ccc2ccccc2c1/C=C1\SC(=O)NC1=O do in these assays?
PGC1a Ac signal: -76

How did Nc1c(C(=O)c2ccccc2)sc2nsc(SCCN3CCCC3)c12 do in these assays?
PGC1a Ac signal: 126*
